Experimental findings from ChEMBL document CHEMBL1152541, “Staurosporine tethered peptide ligands that target cAMP-dependent protein kinase (PKA): optimization and selectivity profiling” (Bioorg Med Chem, 2009) are described below.

*1 amine or outer side, *2 acyl side, *3 side chain or, on linkers, in order; H or OH if unused. Where a SMILES comes first, the peptide text is derived from it. Bridges are numbered along the chain shown (N, C = ends). [ ]: non-standard residue; d: D form. The star is where a group is joined. Staurosporine = CO[C@@H]1[C@H](N(C)*)C[C@H]2O[C@]1(C)n1c3ccccc3c3c4c(c5c6ccccc6n2c5c31)C(=O)NC4; Suc = O=C(CCC(=O)[*:2])[*:1]; Dap = NC[C@H](N)C(=O)O; βAla = NCCC(=O)O

For test [1], the target named is Serine/threonine-protein kinase PAK 4 (Homo sapiens) (UniProt O96013). Description: Binding affinity to human PAK4 at 500 nM by cell-based competition binding assay relative to control in presence of DTT.
Test [2] has as its target Serine/threonine-protein kinase 32C (Homo sapiens) (UniProt Q86UX6). Description: Binding affinity to human YANK3 at 500 nM by cell-based competition binding assay relative to control in presence of DTT.
In test [3] the target is Proto-oncogene tyrosine-protein kinase receptor Ret (Homo sapiens) (UniProt P07949). Description: Binding affinity to human RET at 500 nM by cell-based competition binding assay relative to control in presence of DTT.
Proto-oncogene tyrosine-protein kinase receptor Ret (Homo sapiens), sequence (P07949 whole entry): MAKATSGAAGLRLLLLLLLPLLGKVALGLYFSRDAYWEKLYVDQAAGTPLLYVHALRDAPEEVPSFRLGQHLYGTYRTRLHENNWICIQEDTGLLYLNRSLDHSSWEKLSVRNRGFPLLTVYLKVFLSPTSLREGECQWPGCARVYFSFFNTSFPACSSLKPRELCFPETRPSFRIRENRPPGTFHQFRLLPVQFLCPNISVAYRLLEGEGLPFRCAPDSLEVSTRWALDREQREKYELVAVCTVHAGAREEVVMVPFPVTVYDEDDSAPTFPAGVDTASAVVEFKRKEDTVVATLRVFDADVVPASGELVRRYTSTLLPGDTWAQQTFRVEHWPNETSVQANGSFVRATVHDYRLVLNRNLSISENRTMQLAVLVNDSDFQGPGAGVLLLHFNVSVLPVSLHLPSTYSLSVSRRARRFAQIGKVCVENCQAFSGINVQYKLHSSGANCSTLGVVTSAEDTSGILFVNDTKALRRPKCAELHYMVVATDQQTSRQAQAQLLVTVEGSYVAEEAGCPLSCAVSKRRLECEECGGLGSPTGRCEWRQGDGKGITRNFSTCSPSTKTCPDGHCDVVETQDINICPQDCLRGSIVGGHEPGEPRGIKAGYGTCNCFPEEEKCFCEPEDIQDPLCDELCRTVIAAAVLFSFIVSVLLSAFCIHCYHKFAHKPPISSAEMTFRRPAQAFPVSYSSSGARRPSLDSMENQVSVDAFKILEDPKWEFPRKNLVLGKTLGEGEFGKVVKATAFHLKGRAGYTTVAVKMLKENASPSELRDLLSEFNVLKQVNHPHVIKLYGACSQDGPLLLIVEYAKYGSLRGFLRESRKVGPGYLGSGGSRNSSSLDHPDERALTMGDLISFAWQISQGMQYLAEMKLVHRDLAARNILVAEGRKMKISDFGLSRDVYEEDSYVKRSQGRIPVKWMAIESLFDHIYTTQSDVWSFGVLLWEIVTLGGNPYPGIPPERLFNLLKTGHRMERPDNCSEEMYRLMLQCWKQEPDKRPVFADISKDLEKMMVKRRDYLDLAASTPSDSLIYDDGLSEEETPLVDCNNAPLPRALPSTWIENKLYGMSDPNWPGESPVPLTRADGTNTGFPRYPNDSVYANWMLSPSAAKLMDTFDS
For test [4], the target named is Focal adhesion kinase 1 (Homo sapiens) (UniProt Q05397). Description: Binding affinity to human PTK2 at 500 nM by cell-based competition binding assay relative to control in presence of DTT.
In test [5] the target is Non-receptor tyrosine-protein kinase TYK2 (Homo sapiens) (UniProt P29597). Description: Binding affinity to human TYK2 kinase domain 2 at 500 nM by cell-based competition binding assay relative to control in presence of DTT.
Non-receptor tyrosine-protein kinase TYK2 (Homo sapiens), sequence (P29597 whole entry, the tested form may be a part): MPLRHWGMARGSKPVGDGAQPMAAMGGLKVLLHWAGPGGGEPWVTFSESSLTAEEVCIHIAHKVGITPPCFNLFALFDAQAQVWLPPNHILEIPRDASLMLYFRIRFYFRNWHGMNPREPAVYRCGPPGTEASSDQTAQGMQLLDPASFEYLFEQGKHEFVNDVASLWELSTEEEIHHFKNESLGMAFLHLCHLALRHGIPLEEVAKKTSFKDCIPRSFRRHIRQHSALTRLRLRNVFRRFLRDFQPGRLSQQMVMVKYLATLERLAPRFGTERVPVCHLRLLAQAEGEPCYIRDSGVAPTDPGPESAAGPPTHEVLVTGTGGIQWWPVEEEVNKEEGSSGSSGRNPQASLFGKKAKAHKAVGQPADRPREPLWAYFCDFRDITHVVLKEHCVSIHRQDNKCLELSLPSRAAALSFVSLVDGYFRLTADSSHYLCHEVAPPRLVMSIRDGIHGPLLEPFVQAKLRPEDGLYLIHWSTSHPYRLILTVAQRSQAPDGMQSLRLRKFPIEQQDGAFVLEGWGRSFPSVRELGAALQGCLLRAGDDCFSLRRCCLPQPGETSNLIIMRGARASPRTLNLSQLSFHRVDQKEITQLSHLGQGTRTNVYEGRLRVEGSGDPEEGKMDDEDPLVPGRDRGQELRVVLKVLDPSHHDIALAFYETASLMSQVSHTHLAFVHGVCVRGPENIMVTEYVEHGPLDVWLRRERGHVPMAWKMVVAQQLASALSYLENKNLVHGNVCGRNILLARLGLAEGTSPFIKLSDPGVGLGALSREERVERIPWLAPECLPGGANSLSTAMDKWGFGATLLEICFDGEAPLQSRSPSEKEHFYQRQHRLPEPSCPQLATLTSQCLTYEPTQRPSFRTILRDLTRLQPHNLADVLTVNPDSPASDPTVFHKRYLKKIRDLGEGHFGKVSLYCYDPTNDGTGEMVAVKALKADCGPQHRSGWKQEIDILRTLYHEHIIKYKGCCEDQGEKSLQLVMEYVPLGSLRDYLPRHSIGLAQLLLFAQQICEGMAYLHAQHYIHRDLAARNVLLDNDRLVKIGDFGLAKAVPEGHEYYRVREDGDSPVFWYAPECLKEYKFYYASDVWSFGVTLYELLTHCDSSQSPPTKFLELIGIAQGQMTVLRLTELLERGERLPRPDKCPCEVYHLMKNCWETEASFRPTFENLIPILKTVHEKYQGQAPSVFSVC
Test [6] has as its target T1, Serine/threonine-protein kinase Chk1 (Homo sapiens) (UniProt O14757).
T1 sequence (whole entry): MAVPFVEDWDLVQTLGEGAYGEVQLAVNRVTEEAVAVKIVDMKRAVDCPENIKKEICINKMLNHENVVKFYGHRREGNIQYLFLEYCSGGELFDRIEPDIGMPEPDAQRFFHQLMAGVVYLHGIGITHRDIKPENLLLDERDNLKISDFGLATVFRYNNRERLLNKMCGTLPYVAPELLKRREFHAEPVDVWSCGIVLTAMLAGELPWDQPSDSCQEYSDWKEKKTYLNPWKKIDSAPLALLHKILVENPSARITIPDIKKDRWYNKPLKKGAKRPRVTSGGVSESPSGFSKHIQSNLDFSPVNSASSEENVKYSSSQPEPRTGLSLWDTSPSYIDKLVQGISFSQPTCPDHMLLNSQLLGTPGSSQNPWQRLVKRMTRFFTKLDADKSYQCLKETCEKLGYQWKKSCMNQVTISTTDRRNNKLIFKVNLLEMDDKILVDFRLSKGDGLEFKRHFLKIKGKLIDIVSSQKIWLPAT
Kind of test: Ratio of compound to staurosporine binding affinity to CHK1 in presence of DTT.

In test [7] the target is Mitogen-activated protein kinase 10 (Homo sapiens) (UniProt P53779). Kind of test: Binding affinity to human JNK3 at 500 nM by cell-based competition binding assay relative to control in presence of DTT. The procedure, abridged:
(§1)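 Competition binding screen (Ambit) across a panel of 90 kinases, scoring test ligand displacement of each kinase's binding relative to control. The screen ran under reducing conditions with 7.5 mM DTT.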

For test [8], the target named is Serine/threonine-protein kinase PAK 1 (Homo sapiens) (UniProt Q13153). Kind of test: Binding affinity to human PAK1 at 500 nM by cell-based competition binding assay relative to control in presence of DTT.
Test [9] relates to Epidermal growth factor receptor (Homo sapiens), P00533 [L858R]. Kind of test: Binding affinity to human EGFR L858R mutant at 200 nM by cell-based competition binding assay relative to control in presence of DTT. The procedure, abridged: (§2)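 Commercial (Ambit) competitive kinase-binding panel of 90 kinases measured the binding profile. Run under reducing conditions of 7.5 mM DTT. Binding is expressed relative to control.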

In test [10] the target is Hepatocyte growth factor receptor (Homo sapiens) (UniProt P08581). Description: Binding affinity to human MET at 200 nM by cell-based competition binding assay relative to control in presence of DTT.
Test [11] addresses Fibroblast growth factor receptor 3 (Homo sapiens) (UniProt P22607). Description: Binding affinity to human FGFR3 at 200 nM by cell-based competition binding assay relative to control in presence of DTT. The procedure, abridged: as §2
Test [12] concerns the target Phosphatidylinositol 4,5-bisphosphate 3-kinase catalytic subunit alpha isoform (Homo sapiens) (UniProt P42336). Kind of test: Binding affinity to human PIK3Calpha at 200 nM by cell-based competition binding assay relative to control in presence of DTT.
The target in test [13] is Mitogen-activated protein kinase 9 (Homo sapiens) (UniProt P45984). Description: Binding affinity to human JNK2 at 50 nM by cell-based competition binding assay relative to control in presence of DTT. The procedure, abridged:
as §1

In test [14] the target is T2, Serine/threonine-protein kinase STK11 (Homo sapiens) (UniProt Q15831).
T2 sequence (whole entry): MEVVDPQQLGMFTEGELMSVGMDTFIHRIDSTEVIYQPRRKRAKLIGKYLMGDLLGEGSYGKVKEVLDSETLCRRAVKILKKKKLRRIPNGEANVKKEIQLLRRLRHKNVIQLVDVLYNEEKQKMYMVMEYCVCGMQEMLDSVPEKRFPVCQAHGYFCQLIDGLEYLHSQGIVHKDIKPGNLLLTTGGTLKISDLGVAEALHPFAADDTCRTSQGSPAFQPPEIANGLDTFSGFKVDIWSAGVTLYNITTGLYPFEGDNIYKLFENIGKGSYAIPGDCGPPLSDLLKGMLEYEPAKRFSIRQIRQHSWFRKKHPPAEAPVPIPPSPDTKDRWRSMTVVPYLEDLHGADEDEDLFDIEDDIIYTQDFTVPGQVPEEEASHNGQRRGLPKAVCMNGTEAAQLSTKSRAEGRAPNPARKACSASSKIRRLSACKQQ
Description: Binding affinity to human LKB1 at 50 nM by cell-based competition binding assay relative to control in presence of DTT. The procedure, abridged: as §1

In test [15] the target is Non-receptor tyrosine-protein kinase TYK2 (Homo sapiens) (UniProt P29597). Kind of test: Binding affinity to human TYK2 kinase domain 2 at 50 nM by cell-based competition binding assay relative to control in presence of DTT.
The target of test [16] is Mitogen-activated protein kinase 14 (Homo sapiens) (UniProt Q16539). Kind of test: Binding affinity to human p38alpha at 50 nM by cell-based competition binding assay relative to control in presence of DTT.

Mitogen-activated protein kinase 10 (Homo sapiens), sequence (P53779 whole entry): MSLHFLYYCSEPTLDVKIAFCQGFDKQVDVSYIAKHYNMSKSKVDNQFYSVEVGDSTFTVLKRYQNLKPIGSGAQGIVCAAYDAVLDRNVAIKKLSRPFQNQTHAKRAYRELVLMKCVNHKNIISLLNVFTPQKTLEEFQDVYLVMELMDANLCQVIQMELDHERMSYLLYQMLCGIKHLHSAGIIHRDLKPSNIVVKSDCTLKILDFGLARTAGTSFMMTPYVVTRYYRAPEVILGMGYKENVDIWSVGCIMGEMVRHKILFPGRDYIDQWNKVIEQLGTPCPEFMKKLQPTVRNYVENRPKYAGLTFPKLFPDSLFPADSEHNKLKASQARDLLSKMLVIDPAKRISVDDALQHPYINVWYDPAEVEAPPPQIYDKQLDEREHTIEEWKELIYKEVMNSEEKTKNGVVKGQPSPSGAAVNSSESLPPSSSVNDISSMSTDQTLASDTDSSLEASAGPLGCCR
Mitogen-activated protein kinase 9 (Homo sapiens), sequence (P45984 whole entry, looked up): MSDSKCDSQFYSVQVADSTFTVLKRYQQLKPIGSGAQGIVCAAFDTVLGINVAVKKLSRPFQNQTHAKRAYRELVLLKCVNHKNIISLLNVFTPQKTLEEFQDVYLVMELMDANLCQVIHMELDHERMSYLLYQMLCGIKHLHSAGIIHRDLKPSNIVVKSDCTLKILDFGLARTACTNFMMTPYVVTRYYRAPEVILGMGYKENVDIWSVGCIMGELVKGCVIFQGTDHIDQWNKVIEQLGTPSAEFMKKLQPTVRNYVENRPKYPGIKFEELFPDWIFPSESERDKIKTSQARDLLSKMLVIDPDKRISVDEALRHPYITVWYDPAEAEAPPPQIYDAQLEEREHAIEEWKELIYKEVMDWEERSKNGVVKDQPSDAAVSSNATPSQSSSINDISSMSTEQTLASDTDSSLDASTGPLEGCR
Fibroblast growth factor receptor 3 (Homo sapiens), sequence (P22607 23-806 limits assumed): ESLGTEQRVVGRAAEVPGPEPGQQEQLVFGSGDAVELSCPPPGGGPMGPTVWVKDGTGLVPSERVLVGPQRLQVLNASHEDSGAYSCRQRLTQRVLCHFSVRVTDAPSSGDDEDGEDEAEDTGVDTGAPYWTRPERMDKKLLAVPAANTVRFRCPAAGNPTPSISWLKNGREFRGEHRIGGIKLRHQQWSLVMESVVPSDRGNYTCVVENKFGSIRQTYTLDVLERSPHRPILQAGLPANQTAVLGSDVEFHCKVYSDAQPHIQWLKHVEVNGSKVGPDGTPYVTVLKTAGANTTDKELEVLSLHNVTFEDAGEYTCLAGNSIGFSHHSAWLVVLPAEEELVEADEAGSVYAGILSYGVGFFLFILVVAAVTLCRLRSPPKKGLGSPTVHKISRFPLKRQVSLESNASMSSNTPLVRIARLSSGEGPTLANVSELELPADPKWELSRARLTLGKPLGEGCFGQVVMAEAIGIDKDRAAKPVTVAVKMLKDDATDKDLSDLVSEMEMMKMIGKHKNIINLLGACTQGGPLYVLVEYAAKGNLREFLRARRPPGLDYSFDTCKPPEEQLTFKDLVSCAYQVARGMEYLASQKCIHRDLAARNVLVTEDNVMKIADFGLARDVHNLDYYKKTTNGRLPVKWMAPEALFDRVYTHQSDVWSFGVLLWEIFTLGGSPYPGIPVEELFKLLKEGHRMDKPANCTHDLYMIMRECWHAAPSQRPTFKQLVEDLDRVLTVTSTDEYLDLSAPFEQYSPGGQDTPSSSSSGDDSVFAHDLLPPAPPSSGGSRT
Phosphatidylinositol 4,5-bisphosphate 3-kinase catalytic subunit alpha isoform (Homo sapiens), sequence (P42336 whole entry, canonical isoform): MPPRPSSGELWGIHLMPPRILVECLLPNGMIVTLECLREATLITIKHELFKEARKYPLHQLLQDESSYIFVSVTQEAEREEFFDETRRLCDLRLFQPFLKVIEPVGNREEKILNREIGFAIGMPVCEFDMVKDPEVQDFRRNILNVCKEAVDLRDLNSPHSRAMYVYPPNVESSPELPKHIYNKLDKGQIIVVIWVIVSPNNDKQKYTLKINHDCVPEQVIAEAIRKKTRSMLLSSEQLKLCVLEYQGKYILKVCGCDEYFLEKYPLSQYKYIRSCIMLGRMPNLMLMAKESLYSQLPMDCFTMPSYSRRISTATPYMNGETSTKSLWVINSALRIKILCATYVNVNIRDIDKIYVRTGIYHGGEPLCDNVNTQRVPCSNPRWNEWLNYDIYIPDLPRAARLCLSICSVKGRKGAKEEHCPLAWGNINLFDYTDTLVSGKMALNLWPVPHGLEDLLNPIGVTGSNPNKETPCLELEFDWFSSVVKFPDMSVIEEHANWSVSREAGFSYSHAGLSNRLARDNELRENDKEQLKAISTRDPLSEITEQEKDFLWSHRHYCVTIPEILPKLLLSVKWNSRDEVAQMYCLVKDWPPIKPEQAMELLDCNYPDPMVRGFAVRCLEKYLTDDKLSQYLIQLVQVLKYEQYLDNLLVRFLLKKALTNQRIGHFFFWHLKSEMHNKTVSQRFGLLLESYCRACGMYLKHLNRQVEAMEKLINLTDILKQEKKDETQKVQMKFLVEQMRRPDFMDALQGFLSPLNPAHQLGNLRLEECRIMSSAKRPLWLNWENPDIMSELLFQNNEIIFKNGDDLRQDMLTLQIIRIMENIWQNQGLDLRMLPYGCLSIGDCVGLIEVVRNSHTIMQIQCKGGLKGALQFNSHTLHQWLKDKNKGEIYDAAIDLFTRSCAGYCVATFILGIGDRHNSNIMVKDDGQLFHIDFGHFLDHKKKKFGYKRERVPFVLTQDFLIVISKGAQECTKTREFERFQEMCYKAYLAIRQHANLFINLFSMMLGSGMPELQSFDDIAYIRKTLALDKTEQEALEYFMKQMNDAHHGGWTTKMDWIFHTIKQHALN

Consider `CO[C@@H]1[C@H](N(C)C(=O)CCC(=O)NCCC(=O)NCCC(=O)NCCC(N)=O)C[C@H]2O[C@]1(C)n1c3ccccc3c3c4c(c5c6ccccc6n2c5c31)C(=O)NC4`, for which the Activity in test [1] came out at 34%; in test [2] it was 100%; in [3] it was 5.6%; in test [4], 65%; in test [5], 19%; in test [7] it was 55%. The Activity in [8] amounted to 4%. Further, in [6], the Selectivity ratio stood at 84.
As for `CO[C@@H]1[C@H](N(C)C(=O)CCC(=O)NCCC(=O)NCCC(=O)NCCC(=O)NCCC(=O)NCCC(=O)NCCC(=O)NCCC(=O)N[C@H]2CSSC[C@@H](C(=O)NCC(N)=O)NC(=O)CNC(=O)[C@H](Cc3ccccc3)NC(=O)[C@H](C(C)C)NC(=O)[C@H](CCCNC(=N)N)NC(=O)[C@H](Cc3ccccc3)NC(=O)[C@H](C(C)C)NC2=O)C[C@H]2O[C@]1(C)n1c3ccccc3c3c4c(c5c6ccccc6n2c5c31)C(=O)NC4` ({Staurosporine-Suc-βAla-βAla-βAla-βAla-βAla-βAla-βAla}-CVFRVFGCG-NH2; disulfide 1-8), the Activity in [9] turned out to be 86%; in test [10], 77%; in test [11] it was 85%; in [12] it was 89%.
Consider `CO[C@@H]1[C@H](N(C)C(=O)CCC(=O)NCCC(=O)NCCC(=O)NCCC(=O)NCCC(=O)NCCC(=O)NCCC(=O)NCCC(=O)N[C@H]2CNC(=O)C[C@@H](C(N)=O)NC(=O)CNC(=O)[C@H](Cc3ccccc3)NC(=O)[C@H](C(C)C)NC(=O)[C@H](CCCNC(=N)N)NC(=O)[C@H](Cc3ccccc3)NC(=O)[C@H](C(C)C)NC2=O)C[C@H]2O[C@]1(C)n1c3ccccc3c3c4c(c5c6ccccc6n2c5c31)C(=O)NC4` ({Staurosporine-Suc-βAla-βAla-βAla-βAla-βAla-βAla-βAla}-[Dap]VFRVFGD-NH2; lactam 1-8), for which the Activity in [13] was determined as 88%; in test [14] it was 100%; in test [15], 100%; in [16] it was 95%.
